The source made the active and inactive calls. No cut-off for these calls is given here.
Assays:
[1] = test system: RT-112; assay: Growth inhibition of human RT112 cells at 500 uM measured after 1 hr by Celltiter-Glo luminescent cell viability assay relative to control; assay type: functional; settings: RT-112, 1 h, read-out: GI
How it was run: (§1)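 Cells seeded 10000/well, 24 h, then exposed in ATCC-recommended medium to 62.5–2000 μM (two-fold steps) or vehicle for the set time (5–60 min), then normal medium. After 24 h, plates equilibrated 30 min at room temperature, CellTiter-Glo added, 2 min at room temperature, luminescence read. Survival relative to vehicle control; quadruplicate.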

[2] = test system: UMUC3; assay: Growth inhibition of human UM-UC-3 cells measured after 1 hr by Celltiter-Glo luminescent cell viability assay; assay type: functional; settings: UMUC3, 1 h; how it was run: as §1
[3] = test system: 5637; assay: Growth inhibition of human 5637 cells measured after 1 hr by Celltiter-Glo luminescent cell viability assay; assay type: functional; settings: Homo sapiens, 5637, 1 h
How it was run: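 Seeded at 10000 cells/well and grown 24 h, then exposed to 62.5–2000 μM (two-fold steps) or vehicle in growth medium for 1 h. Medium was replaced with normal medium for 24 h before CellTiter-Glo luminescence was read. Survival was expressed relative to vehicle, with quadruplicate wells, and GI50 was calculated.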

[4] = test system: RT-4; assay: Growth inhibition of human RT4 cells at 1000 uM measured after 15 to 60 mins by Celltiter-Glo luminescent cell viability assay relative to control; assay type: functional; settings: read-out: GI; how it was run: as §1
[5] = test system: NCI-H460; assay: Growth inhibition of human NCI-H460 cells assessed as growth percent at 10 uM incubated for 48 hrs by sulforhodamine B assay relative to control; assay type: functional; settings: NCI-H460, 48 h, read-out: Activity
[6] = test system: NCI-H522; assay: Growth inhibition of human NCI-H522 cells assessed as growth percent at 10 uM incubated for 48 hrs by sulforhodamine B assay relative to control; assay type: functional; settings: NCI-H522, 48 h, read-out: Activity
[7] = test system: HCT-15; assay: Growth inhibition of human HCT15 cells assessed as growth percent at 10 uM incubated for 48 hrs by sulforhodamine B assay relative to control; assay type: functional; settings: HCT-15, 48 h, read-out: Activity
[8] = test system: Malme-3M; assay: Growth inhibition of human MALME-3M cells assessed as growth percent at 10 uM incubated for 48 hrs by sulforhodamine B assay relative to control; assay type: functional; settings: read-out: Activity
[9] = test system: SK-MEL-2; assay: Growth inhibition of human SK-MEL-2 cells assessed as growth percent at 10 uM incubated for 48 hrs by sulforhodamine B assay relative to control; assay type: functional; settings: SK-MEL-2, 48 h, read-out: Activity
[10] = test system: IGROV-1; assay: Growth inhibition of human IGROV1 cells assessed as growth percent at 10 uM incubated for 48 hrs by sulforhodamine B assay relative to control; assay type: functional; settings: IGROV-1, 48 h, read-out: Activity
[11] = test system: OVCAR-3; assay: Growth inhibition of human OVCAR3 cells assessed as growth percent at 10 uM incubated for 48 hrs by sulforhodamine B assay relative to control; assay type: functional; settings: OVCAR-3, 48 h, read-out: Activity
[12] = test system: OVCAR-5; assay: Growth inhibition of human OVCAR5 cells assessed as growth percent at 10 uM incubated for 48 hrs by sulforhodamine B assay relative to control; assay type: functional; settings: OVCAR-5, 48 h, read-out: Activity
[13] = test system: RT-112; assay: Anticlonogenic activity against human RT112 cells assessed as no colony formation at 250 to 500 uM incubated for 1 hr measured after culturing in normal medium for 10 days by crystal violet staining assay; assay type: functional, cell-based
How it was run: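 Cells seeded at 500/well, treated 24 h later with 250 or 500 μM drug or vehicle for 1 h. Cells were then grown in normal media for 10 days, stained with 0.5% crystal violet in 20% MeOH/water at 4 °C for 5 min, washed, dried and imaged. Run in triplicate.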

[14] = test system: UO-31; assay: Growth inhibition of human UO31 cells assessed as growth percent at 10 uM incubated for 48 hrs by sulforhodamine B assay relative to control; assay type: functional; settings: UO-31, 48 h, read-out: Activity
[15] = test system: Hs-578T; assay: Growth inhibition of human Hs 578T cells assessed as growth percent at 10 uM incubated for 48 hrs by sulforhodamine B assay relative to control; assay type: functional; settings: read-out: Activity
[16] = test system: Mus musculus; assay: Antitumor activity against anesthetized BBN-induced bladder tumor mouse model assessed as increase in cleaved caspase 3 level in dysplasia region at 1500 uM administered via intravesical instillation treated for 1 hr administered as 2 doses at 24 hrs interval and measured at 24 hrs after final treatment by hematoxylin and eosin staining based immunohistochemical analysis; assay type: functional, organism-based
[17] = Toxicity in anesthetized female mouse model assessed as fibrosis at 750 to 1500 uM administered via intravesical instillation after bladder evacuation treated for 1 hr followed by repetition of the treatment after 24 hrs and measured at 24 hrs after final treatment; settings: in vivo, other
How it was run: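 Female mice anesthetized, 1–3% isoflurane. Bladder evacuated, then 100 μL of 750 or 1500 μM in 10% DMSO/PBS (or vehicle) instilled by 24G angiocatheter. Catheter left in place for a 1 h dwell. Repeated after 24 h; mice sacrificed 24 h after final dose. Bladder histology read for urothelial height and layers.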

Compound: [Br-].[Br-].c1ccc([P+](CCCc2n(Cc3ccc4ccccc4c3)c3ccccc3[n+]2Cc2ccc3ccccc3c2)(c2ccccc2)c2ccccc2)cc1
- inhibition of growth at 500 µM [1]: 100%
- GI50 [2]: 80 µM
- GI50 [3]: 200 µM
- inhibition of growth at 1000 µM [4]: 100%
- growth at 10 µM [5]: 34.8%
- growth at 10 µM [6]: 60.2%
- growth at 10 µM [7]: 85.5%
- growth at 10 µM [8]: 65.2%
- growth at 10 µM [9]: 100%
- growth at 10 µM [10]: 20.8%
- growth at 10 µM [11]: 75.8%
- growth at 10 µM [12]: 60.1%
- inhibition [13]: Active
- growth at 10 µM [14]: 61.2%
- growth at 10 µM [15]: 68.6%
- Activity [16]: Active
- Activity [17]: Non-Toxic
